Laboratory results as given in ChEMBL document CHEMBL1126323, “Inhibitors of protein kinase C. 2. Substituted bisindolylmaleimides with improved potency and selectivity” (J Med Chem, 1992).

Key:
[1] = target: Protein kinase C (PKC); assay: Inhibition of protein kinase C (PKC) in rat brain; type: tissue-based
In short: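 PKC from rat brain was assayed by a method described earlier. Each data point was done in triplicate. IC50 is the mean of at least two independent determinations.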

[2] = Inhibition of c-AMP dependent protein kinase A (PKA) in bovine heart
In short: (§1)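 Kinase assay on PKA isolated from bovine heart, run by a method described earlier. Each data point was done in triplicate. IC50 values are the mean of at least two independent assays.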

[3] = Inhibition of protein kinase A (PKA) in bovine heart; in short: as §1

| SMILES | IC50 [1] [µM] | IC50 [2] [µM] | IC50 [3] [µM] |
| --- | --- | --- | --- |
| Cn1cc(C2=C(c3cn(CCCCN)c4ccccc34)C(=O)NC2=O)c2ccccc21 | 0.055 | 9.3 | – |
| Cn1cc(C2=C(c3cn(CCSC(=N)N)c4ccccc34)C(=O)NC2=O)c2ccccc21 | 0.041 | – | 12.1 |
| Cn1cc(C2=C(c3cn(CCCN=C(N)N)c4ccccc34)C(=O)NC2=O)c2ccccc21 | 0.019 | 2.9 | – |
| Cn1cc(C2=C(c3cn(CCO)c4ccccc34)C(=O)NC2=O)c2ccccc21 | 0.34 | 22.1 | – |
| Cn1cc(C2=C(c3cn(CCN)c4ccccc34)C(=O)NC2=O)c2ccccc21 | 0.064 | 8.9 | – |
| CN(C)CCCn1cc(C2=C(c3cn(C)c4ccccc34)C(=O)NC2=O)c2ccccc21 | 0.045 | 25.6 | – |
| Cn1cc(C2=C(c3cn(CCCCSC(=N)N)c4ccccc34)C(=O)NC2=O)c2ccccc21 | 0.028 | – | 2.7 |
| Cn1cc(C2=C(c3cn(CCCN)c4ccccc34)C(=O)NC2=O)c2ccccc21 | 0.075 | 5.2 | – |
| CNCCCn1cc(C2=C(c3cn(C)c4ccccc34)C(=O)NC2=O)c2ccccc21 | 0.035 | 11.9 | – |
| Cn1cc(C2=C(c3cn(CCCCO)c4ccccc34)C(=O)NC2=O)c2ccccc21 | 0.17 | 18.4 | – |
| Cn1cc(C2=C(c3cn(CCCCCO)c4ccccc34)C(=O)NC2=O)c2ccccc21 | 0.28 | 21.3 | – |
| Cn1cc(C2=C(c3cn(CCCO)c4ccccc34)C(=O)NC2=O)c2ccccc21 | 0.13 | 14.2 | – |
| Cn1cc(C2=C(c3cn(CCCCCN)c4ccccc34)C(=O)NC2=O)c2ccccc21 | 0.076 | 10.4 | – |
| Cn1cc(C2=C(c3cn(CCCCCSC(=N)N)c4ccccc34)C(=O)NC2=O)c2ccccc21 | 0.047 | – | 4.6 |
| Cn1cc(C2=C(c3cn(CCC/N=C(\N)N[N+](=O)[O-])c4ccccc34)C(=O)NC2=O)c2ccccc21 | 0.026 | – | 4.9 |
| Cn1cc(C2=C(c3cn(CCC[N+](C)(C)C)c4ccccc34)C(=O)NC2=O)c2ccccc21 | 0.093 | 64.5 | – |
| Cn1cc(C2=C(c3cn(CCCCC(=N)N)c4ccccc34)C(=O)NC2=O)c2ccccc21 | 0.031 | 7.4 | – |
| Cn1cc(C2=C(c3cn(CCCSC(=N)N)c4ccccc34)C(=O)NC2=O)c2ccccc21 [BISINDOLYLMALEIMIDE IX] | 0.01 | – | 0.9 |
